# Experimental data from ChEMBL document CHEMBL2375292, “Biaryl tetrazolyl ureas as inhibitors of endocannabinoid metabolism: modulation at the N-portion and distal phenyl ring” (Eur J Med Chem, 2013).
# What was measured:
# [1] = target: T1, Transient receptor potential cation channel subfamily A member 1 (Rattus norvegicus, UniProt Q6RI86); assay: Antagonist activity at rat TRPA1 receptor expressed in HEK293 cells assessed as inhibition of allyl isothiocyanate-induced intracellular Ca2+ elevation incubated for 5 mins prior to allyl isothiocyanate-stimulation by spectrofluorimetric analysis; assay type: cell-based
# How it was run: (§1)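 Fluo-4-loaded HEK293 cells stably expressing human TRPV1 or rat TRPA1, in Tyrode's buffer pH 7.4, received test compound in the cuvette 5 min before agonist: capsaicin 0.1 µM for TRPV1, AITC 100 µM for TRPA1. The [Ca²⁺]i rise with agonist alone was set to 100%. IC50 came from a variable-slope sigmoidal fit. Untransfected-cell signal was subtracted.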
# [2] = target: T2, Transient receptor potential cation channel subfamily V member 1 (Homo sapiens, UniProt Q8NER1); assay: Agonist activity at human TRPV1 receptor expressed in HEK293 cells assessed as increase in intracellular Ca2+ concentration by spectrofluorimetric analysis relative to ionomycin; assay type: cell-based
# How it was run: (§2)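 HEK293 cells stably transfected with human TRPV1 or rat TRPA1 cDNA (pcDNA3, G-418 selection) were loaded 1 h at room temperature with Fluo-4-AM, washed and suspended in Tyrode's buffer pH 7.4. [Ca²⁺]i was read by stirred-cuvette spectrofluorimetry before and after adding test compound at various concentrations. Signal from untransfected cells was subtracted. Efficacy was taken as percent of ionomycin (4 µM) for TRPV1 and percent of allyl isothiocyanate (100 µM) for TRPA1; EC50 was also derived.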
# [3] = target: Transient receptor potential cation channel subfamily A member 1 (Rattus norvegicus) (UniProt Q6RI86); assay: Agonist activity at rat TRPA1 receptor expressed in HEK293 cells assessed as increase in intracellular Ca2+ concentration by spectrofluorimetric analysis relative to allyl isothiocyanate; assay type: cell-based; how it was run: as §2
# [4] = target: T2, Transient receptor potential cation channel subfamily V member 1; assay: Agonist activity at human TRPV1 receptor expressed in HEK293 cells assessed as increase in intracellular Ca2+ concentration by spectrofluorimetric analysis; assay type: cell-based; how it was run: as §2
# [5] = target: T3, Fatty-acid amide hydrolase 1 (Rattus norvegicus, UniProt P97612); assay: Inhibition of FAAH in rat brain membranes assessed as [14C]AEA hydrolysis to [14C]Ethanolamine after 30 mins by scintillation counting analysis; assay type: cell membranes
# T3 sequence (P97612 whole entry): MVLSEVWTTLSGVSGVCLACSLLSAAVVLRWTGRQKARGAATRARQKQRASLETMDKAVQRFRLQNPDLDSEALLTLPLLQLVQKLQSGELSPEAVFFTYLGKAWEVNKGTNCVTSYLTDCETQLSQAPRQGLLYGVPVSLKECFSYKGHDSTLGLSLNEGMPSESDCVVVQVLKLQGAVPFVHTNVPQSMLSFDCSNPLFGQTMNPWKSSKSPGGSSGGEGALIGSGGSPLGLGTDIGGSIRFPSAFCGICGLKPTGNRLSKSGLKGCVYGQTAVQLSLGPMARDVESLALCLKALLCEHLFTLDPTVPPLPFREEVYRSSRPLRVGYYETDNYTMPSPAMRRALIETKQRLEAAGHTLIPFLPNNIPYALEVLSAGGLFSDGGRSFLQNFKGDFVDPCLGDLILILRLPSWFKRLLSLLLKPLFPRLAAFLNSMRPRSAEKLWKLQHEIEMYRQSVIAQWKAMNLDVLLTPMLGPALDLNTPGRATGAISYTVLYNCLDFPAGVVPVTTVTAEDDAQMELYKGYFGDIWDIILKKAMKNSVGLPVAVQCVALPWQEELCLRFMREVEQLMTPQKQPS
# How it was run: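 Rat brain membranes were incubated with [¹⁴C]AEA in 50 mM Tris-HCl pH 9 for 30 min at 37 °C. Released [¹⁴C]ethanolamine in the aqueous phase was counted by scintillation after CHCl₃/CH₃OH 2/1 extraction. IC50 was the concentration giving 50% inhibition.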
# [6] = target: T2, Transient receptor potential cation channel subfamily V member 1; assay: Antagonist activity at human TRPV1 receptor expressed in HEK293 cells assessed as inhibition of capsaicin-induced intracellular Ca2+ elevation incubated for 5 mins prior to capsaicin-stimulation by spectrofluorimetric analysis; assay type: cell-based; how it was run: as §1
# [7] = target: T1, Transient receptor potential cation channel subfamily A member 1; assay: Agonist activity at rat TRPA1 receptor expressed in HEK293 cells assessed as increase in intracellular Ca2+ concentration by spectrofluorimetric analysis; assay type: cell-based; how it was run: as §2
# Monoglyceride lipase = target: T4, Monoglyceride lipase (Homo sapiens, UniProt Q99685); assay: Inhibition of MAGL (unknown origin) expressed in African green monkey COS7 cell cytosolic fraction assessed as [3H]2-AG hydrolysis to [3H]arachidonic acid after 20 mins by beta counting analysis; parameters: species or system COS-7
# T4 sequence (Q99685 whole entry): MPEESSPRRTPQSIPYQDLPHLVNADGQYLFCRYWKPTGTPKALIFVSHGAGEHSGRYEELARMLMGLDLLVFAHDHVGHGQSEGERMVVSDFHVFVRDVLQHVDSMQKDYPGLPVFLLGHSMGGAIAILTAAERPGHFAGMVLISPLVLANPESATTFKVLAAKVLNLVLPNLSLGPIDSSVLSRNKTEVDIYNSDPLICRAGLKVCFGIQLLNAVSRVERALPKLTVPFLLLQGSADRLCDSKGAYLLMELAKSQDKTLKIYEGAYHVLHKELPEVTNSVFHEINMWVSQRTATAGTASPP
# T2 sequence (Q8NER1 whole entry): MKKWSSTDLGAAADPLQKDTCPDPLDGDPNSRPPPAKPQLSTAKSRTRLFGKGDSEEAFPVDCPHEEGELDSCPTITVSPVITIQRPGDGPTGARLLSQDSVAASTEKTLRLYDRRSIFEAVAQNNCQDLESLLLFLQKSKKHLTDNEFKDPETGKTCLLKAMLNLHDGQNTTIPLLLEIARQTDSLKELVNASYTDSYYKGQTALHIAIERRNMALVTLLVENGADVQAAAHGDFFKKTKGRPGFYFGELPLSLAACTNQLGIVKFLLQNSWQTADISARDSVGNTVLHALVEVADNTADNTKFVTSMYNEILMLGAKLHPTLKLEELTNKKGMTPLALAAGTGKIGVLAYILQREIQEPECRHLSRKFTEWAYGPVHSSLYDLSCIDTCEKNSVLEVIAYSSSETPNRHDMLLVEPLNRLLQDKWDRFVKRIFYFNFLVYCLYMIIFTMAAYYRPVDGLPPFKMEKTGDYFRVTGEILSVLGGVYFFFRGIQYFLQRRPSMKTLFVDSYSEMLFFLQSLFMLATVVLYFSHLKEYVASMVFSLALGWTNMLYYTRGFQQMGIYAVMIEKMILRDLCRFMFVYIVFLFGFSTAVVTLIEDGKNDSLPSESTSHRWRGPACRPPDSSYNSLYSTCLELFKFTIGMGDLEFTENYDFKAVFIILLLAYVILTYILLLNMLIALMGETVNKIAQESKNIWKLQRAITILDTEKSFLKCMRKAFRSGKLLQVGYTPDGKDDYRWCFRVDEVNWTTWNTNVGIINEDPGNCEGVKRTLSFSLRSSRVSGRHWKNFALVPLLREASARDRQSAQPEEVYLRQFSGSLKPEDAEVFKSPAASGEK
# T1 sequence (Q6RI86 whole entry): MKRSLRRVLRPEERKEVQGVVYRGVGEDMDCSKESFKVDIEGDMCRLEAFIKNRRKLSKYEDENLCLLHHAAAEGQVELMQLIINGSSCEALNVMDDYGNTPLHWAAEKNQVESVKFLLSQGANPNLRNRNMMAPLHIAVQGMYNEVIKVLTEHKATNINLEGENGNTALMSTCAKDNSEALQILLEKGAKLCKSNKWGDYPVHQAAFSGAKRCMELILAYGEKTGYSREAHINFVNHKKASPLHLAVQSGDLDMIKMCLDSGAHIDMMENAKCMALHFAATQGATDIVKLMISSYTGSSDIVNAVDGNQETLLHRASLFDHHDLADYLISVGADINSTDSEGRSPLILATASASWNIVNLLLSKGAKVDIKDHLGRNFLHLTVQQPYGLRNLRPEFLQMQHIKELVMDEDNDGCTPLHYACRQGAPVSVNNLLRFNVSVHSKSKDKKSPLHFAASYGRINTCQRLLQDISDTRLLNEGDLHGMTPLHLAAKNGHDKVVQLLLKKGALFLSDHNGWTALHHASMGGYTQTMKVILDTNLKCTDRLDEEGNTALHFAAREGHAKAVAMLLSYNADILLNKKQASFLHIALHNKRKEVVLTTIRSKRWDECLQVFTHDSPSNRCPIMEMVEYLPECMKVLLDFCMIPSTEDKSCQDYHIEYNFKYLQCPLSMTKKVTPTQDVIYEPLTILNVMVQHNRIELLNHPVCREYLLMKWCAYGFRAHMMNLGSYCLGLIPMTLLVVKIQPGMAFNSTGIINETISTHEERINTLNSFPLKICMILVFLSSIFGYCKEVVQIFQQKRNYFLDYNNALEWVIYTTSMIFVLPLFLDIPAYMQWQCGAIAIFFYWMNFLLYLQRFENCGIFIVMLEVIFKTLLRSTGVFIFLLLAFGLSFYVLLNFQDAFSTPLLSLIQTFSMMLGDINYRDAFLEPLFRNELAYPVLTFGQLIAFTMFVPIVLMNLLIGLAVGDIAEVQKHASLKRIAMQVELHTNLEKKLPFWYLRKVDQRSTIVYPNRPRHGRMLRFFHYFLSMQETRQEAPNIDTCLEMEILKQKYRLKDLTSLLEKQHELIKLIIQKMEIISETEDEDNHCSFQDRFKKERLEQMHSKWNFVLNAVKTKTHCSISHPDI
# Chain of Transient receptor potential cation channel subfamily A member 1 (Rattus norvegicus) (Q6RI86 whole entry): as above
Compound,IC50 [1] [µM],Efficacy [2] [%],Efficacy [3] [%],EC50 [4] [µM],IC50 [5] [µM],IC50 [6] [µM],EC50 [7] [µM],IC50 (Monoglyceride lipase) [µM]
CC(=O)c1cccc(-c2ccc(Cc3nnnn3C(=O)N(C)C)cc2)c1,> 100,< 10,< 10,,0.0147,> 100,,> 1
CN(CCCCc1ccccc1)C(=O)n1nnnc1Cc1ccc(-c2ccccc2)cc1,83.7,45.7,89.9,1.5,0.0213,7.1,20.1,> 1
CN(C)C(=O)n1nnnc1Cc1ccc(-c2cccc(C(N)=O)c2)cc1,> 100,21.3,30.7,32.3,0.011,> 100,50.1,> 1
CN(C)C(=O)n1nnnc1Cc1ccc(-c2ccc(O)cc2)cc1,> 100,< 10,40.5,,0.0167,> 100,21.7,> 1
CC(=O)c1cccc(-c2ccc(Cc3nnn(C(=O)N(C)C)n3)cc2)c1,97.2,< 10,< 10,,0.0342,> 100,,
COC(=O)c1cccc(-c2ccc(Cc3nnn(C(=O)N(C)C)n3)cc2)c1,91.2,< 10,< 10,,0.0123,> 100,,
COC(=O)c1cccc(-c2ccc(Cc3nnnn3C(=O)N(C)C)cc2)c1,99.8,< 10,< 10,,0.0121,> 100,,> 1
CN(C)C(=O)n1nnnc1Cc1ccc(-c2ccccc2O)cc1,> 100,< 10,228,,0.0156,> 100,59.7,> 1
CN(C)C(=O)n1nnc(Cc2ccc(-c3ccc(CO)cc3)cc2)n1,70.6,< 10,67.3,,0.0075,> 100,24.4,
CN(C)C(=O)n1nnc(Cc2ccc(-c3cccc(C(N)=O)c3)cc2)n1,83.1,< 10,< 10,,0.0071,91.8,,
CN(C)C(=O)n1nnnc1Cc1ccc(-c2cccc(O)c2)cc1,> 100,20,35.7,25,0.003,67.4,26.8,
CN(C)C(=O)n1nnnc1Cc1ccc(-c2ccc(CO)cc2)cc1,52.6,< 10,58.7,,0.0374,> 100,24.2,> 1
CN(C)C(=O)n1nnc(Cc2ccc(-c3cccc(CO)c3)cc2)n1,> 100,< 10,< 10,,0.0107,> 100,,
CN(C)C(=O)n1nnnc1Cc1ccc(-c2cccc(CO)c2)cc1,> 100,< 10,< 10,,0.0106,> 100,,
CN(CCCCc1ccccc1)C(=O)n1nnc(Cc2ccc(-c3ccccc3)cc2)n1,92.1,15.9,< 10,1.7,0.0116,47.6,,

# The next compounds have a lower IC50 [1] than those just listed; values first:
IC50 [1] [µM],Efficacy [2] [%],Efficacy [3] [%],EC50 [4] [µM],IC50 [5] [µM],IC50 [6] [µM],EC50 [7] [µM],IC50 (Monoglyceride lipase) [µM],Compound
49.4,< 10,101,,,> 100,26.9,,CN(C)C(=O)n1nnnc1Cc1ccc(-c2ccccc2)cc1
45.2,< 10,349,,0.0355,> 100,48.7,> 1,Cc1ccccc1-c1ccc(Cc2nnnn2C(=O)N(C)C)cc1
30.2,< 10,109,,0.0054,> 100,14.6,,CN(C)C(=O)n1nnc(Cc2ccc(-c3ccc(O)cc3)cc2)n1
28,< 10,445,,0.0402,> 100,53.3,,CN(C)C(=O)n1nnc(Cc2ccc(-c3ccccc3O)cc2)n1
24.3,36.1,< 10,11.9,0.0169,4.5,,,CN(Cc1ccc2ccccc2c1)C(=O)n1nnc(Cc2ccc(-c3ccccc3)cc2)n1
21.5,66.7,130,1.8,0.0681,7.4,3.7,,O=C(N1CCCCC1)n1nnc(Cc2ccc(-c3ccccc3)cc2)n1
18.9,< 10,202,,0.0517,> 100,15.9,,Cc1ccccc1-c1ccc(Cc2nnn(C(=O)N(C)C)n2)cc1
17.8,< 10,187,,0.0485,78.9,15,,Cc1cccc(-c2ccc(Cc3nnn(C(=O)N(C)C)n3)cc2)c1
15.9,28,388,22.5,0.0071,> 100,19.7,> 1,Cc1ccc(-c2ccc(Cc3nnnn3C(=O)N(C)C)cc2)cc1
15,34.1,53.9,2.5,0.0867,7.6,13.5,> 1,CN(Cc1ccc2ccccc2c1)C(=O)n1nnnc1Cc1ccc(-c2ccccc2)cc1
14.9,45.6,84.7,13.4,0.725,18.3,4.9,> 1,CN(C(=O)n1nnnc1Cc1ccc(-c2ccccc2)cc1)C1CCCCC1
12.5,67.4,106,5.9,0.0382,22.6,6.5,> 1,O=C(N1CCCCC1)n1nnnc1Cc1ccc(-c2ccccc2)cc1
11.2,14.5,186,5,,31.3,20.1,,CN(C)C(=O)n1nnc(Cc2ccc(-c3ccccc3)cc2)n1
10.5,33.3,275,4.8,0.0462,20.6,10.3,,Cc1ccc(-c2ccc(Cc3nnn(C(=O)N(C)C)n3)cc2)cc1
